Marks after values point to notes of the source that are not given here.
Tests used:
healthy subjects [1] = assay: Safety: treatment-emergent adverse events; format: in vivo, human; conditions: single s.c. dose 0.2 U/kg; for Headache, number of subjects / Headache, percentage of subjects / Hypoglycaemia, events (one subject each) / Injection site erythema, number of subjects / Injection site erythema, percentage of subjects / Nasopharyngitis, number of subjects / Nasopharyngitis, percentage of subjects: TEAE
How it was run: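 In a randomized three-period crossover with washouts, each subject received a single 0.2 U/kg s.c. dose per period. Treatment-emergent adverse events were recorded per treatment and graded mild, moderate or severe. They were summarised descriptively by visit/treatment as subject counts, percentages and event numbers.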

[2] = format: in vivo, human
How it was run: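 Healthy volunteers in a randomized crossover each received a single 0.2 U/kg s.c. dose per period. Plasma was sampled predose and from 5 to 720 min postdose. Insulin aspart, with 15N-labelled internal standard, was captured on anti-insulin antibody magnetic beads and measured by UPLC-MS/MS (range 100-8000 pg/mL). AUC ratios and CIs came from Fieller's theorem. Time endpoints were summarised descriptively by treatment.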

healthy subjects [3] = assay: Pharmacodynamics: automated euglycaemic glucose clamp; format: in vivo, human; conditions: Ref‐InsAsp‐US vs. Ref‐InsAsp‐EU (N = 65); two-sided 90% CI; Fieller's theorem
How it was run: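 Healthy adults aged 18-65 with BMI 18.5-29.0 kg/m2 and fasting glucose ≤5.5 mmol/L. Randomized crossover: single 0.2 U/kg s.c. dose per period, 12- to 16-day washout. Before dosing, variable i.v. human insulin brought blood glucose to the 81 mg/dL target. Glucose infusion was then adjusted automatically over a 12 h clamp, GIR logged every minute. Partial-AUC ratios with CIs came from Fieller's theorem.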

[4] = Ref‐InsAsp‐US vs. Ref‐InsAsp‐EU (N = 66), two-sided 90% CI, Fieller's theorem
[5] = healthy subjects, single s.c. dose 0.2 U/kg, plasma, arithmetic mean (SD)

MYL‐1601D: rapid‐acting human insulin analogue, biosimilar insulin aspart 100 U/mL, produced by recombinant DNA technology utilizing Pichia pastoris (Mylan)
Headache, number of subjects (healthy subjects [1]): four | Headache, percentage of subjects (healthy subjects [1]): 5.7% | Hypoglycaemia, events (one subject each) (healthy subjects [1]): one | Injection site erythema, number of subjects (healthy subjects [1]): two | Injection site erythema, percentage of subjects (healthy subjects [1]): 2.9% | Nasopharyngitis, number of subjects (healthy subjects [1]): three | Nasopharyngitis, percentage of subjects (healthy subjects [1]): 4.3% | Number of TEAE events (healthy subjects [1]): 18 events | Subjects with at least one TEAE, percentage (healthy subjects [1]): 15.7%

Insulin aspart [Ref‐InsAsp‐US]
AUC0‐6h LS‐mean ratio [2, 4]: 99.71 (97.90; 101.52) % | AUC6‐12h LS‐mean ratio [2, 4]: 107.18 (83.81; 137.45) % | t50%‐late (time to half‐maximum after Cmax) [2, 5]: 3.13 (0.86) h | tmax (time to maximum observed insulin aspart concentration) [2, 5]: 1.11 (0.45) h | λz (terminal elimination rate constant) [2, 5]: 0.82 (0.27) /h | Headache, number of subjects (healthy subjects [1]): five | Headache, percentage of subjects (healthy subjects [1]): 7.2% | Hypoglycaemia, events (one subject each) (healthy subjects [1]): one | Injection site erythema, number of subjects (healthy subjects [1]): one | Injection site erythema, percentage of subjects (healthy subjects [1]): 1.4% | Nasopharyngitis, number of subjects (healthy subjects [1]): none | Number of TEAE events (healthy subjects [1]): 12 events | Subjects with at least one TEAE, percentage (healthy subjects [1]): 15.9% | Subjects with at least one treatment‐emergent adverse event (TEAE), number (healthy subjects [1]): 11 subjects | AUCGIR,0‐4h LS‐mean ratio (healthy subjects [3]): 94.11 (90.37; 97.99) ^b % | AUCGIR,0‐6h LS‐mean ratio (healthy subjects [3]): 94.81 (91.46; 98.27) ^b % | AUCGIR,6h‐last LS‐mean ratio (healthy subjects [3]): 101.05 (95.75; 106.64) ^b %

Insulin aspart [Ref‐InsAsp‐EU]
t50%‐early (time to half‐maximum before Cmax) [2, 5]: 0.45 (0.12) h | t50%‐late (time to half‐maximum after Cmax) [2, 5]: 3.1 (0.84) h | tmax (time to maximum observed insulin aspart concentration) [2, 5]: 1.10 (0.53) h | λz (terminal elimination rate constant) [2, 5]: 0.86 (0.28) /h | Headache, number of subjects (healthy subjects [1]): eight | Headache, percentage of subjects (healthy subjects [1]): 11.9% | Injection site erythema, number of subjects (healthy subjects [1]): one | Injection site erythema, percentage of subjects (healthy subjects [1]): 1.5% | Nasopharyngitis, number of subjects (healthy subjects [1]): two | Nasopharyngitis, percentage of subjects (healthy subjects [1]): 3.0% | Number of TEAE events (healthy subjects [1]): 13 events | Subjects with at least one TEAE, percentage (healthy subjects [1]): 19.4% | Subjects with at least one treatment‐emergent adverse event (TEAE), number (healthy subjects [1]): 13 subjects

Source: paper PMC9292719 (Diabetes, Obesity & Metabolism, 2021)
